Calls of active or inactive are those of the source.
Key:
[1] = biological target: T1, 5-hydroxytryptamine receptor 3A (Cavia porcellus) (UniProt O70212); assay: Agonist activity at 5HT3 receptor in voltage-stimulated guinea pig left atrium assessed as positive inotropic potency at 100 uM; format: functional, tissue-based; settings: Cardiac atrium
T1 sequence (whole entry): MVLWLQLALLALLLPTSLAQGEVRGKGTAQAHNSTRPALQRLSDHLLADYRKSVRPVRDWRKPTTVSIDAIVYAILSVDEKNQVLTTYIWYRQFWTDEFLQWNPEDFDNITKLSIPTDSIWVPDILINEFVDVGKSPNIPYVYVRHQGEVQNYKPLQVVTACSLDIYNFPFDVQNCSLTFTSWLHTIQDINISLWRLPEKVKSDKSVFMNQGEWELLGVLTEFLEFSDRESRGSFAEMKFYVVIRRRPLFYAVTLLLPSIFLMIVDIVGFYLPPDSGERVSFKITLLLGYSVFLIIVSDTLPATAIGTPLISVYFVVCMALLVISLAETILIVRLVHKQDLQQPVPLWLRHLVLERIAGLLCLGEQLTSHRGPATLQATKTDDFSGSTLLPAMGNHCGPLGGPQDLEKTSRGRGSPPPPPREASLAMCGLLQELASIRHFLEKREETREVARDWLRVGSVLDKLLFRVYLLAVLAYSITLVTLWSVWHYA
Procedure, shortened: (§1)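 Guinea pig left and right atria were hung in a 15 mL bath of PSS (pH 7.4, 95% O2-5% CO2, 35 °C) with ketanserin 1 µM. The right atrium beat spontaneously; the left was paced at 1 Hz. Cumulative doses (0.1-100 µM; DMSO ≤0.3%) were added after 45-60 min stabilization. Rate or isometric force was recorded. EC50 came from Probit analysis, n≥4. Intrinsic activity was taken relative to 5-HT.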

[2] = biological target: T1, 5-hydroxytryptamine receptor 3A (Cavia porcellus); assay: Agonist activity at 5HT3 receptor in guinea pig thoracic aorta assessed as positive contractility potency at 100 uM; format: functional, tissue-based
Procedure, shortened: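 Guinea pig aortic helicoidal strips in PSS at 35 °C, aerated, under 1 g resting force, washed every 20 min for 1 h. Compounds added cumulatively 0.1-100 µM (DMSO vehicle); isometric contraction recorded.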

[3] = biological target: T2, 5-hydroxytryptamine receptor 3A (Cavia porcellus, UniProt O70212); assay: Antagonist activity at 5HT3 receptor in spontaneously beating guinea pig right atrium assessed as inhibition of serotonin-induced maximum response by competitive binding assay; parameters: species or system Cardiac atrium; settings: read-out: pA2 (converted)
T2 sequence (O70212 whole entry): T1 sequence (whole entry)

[4] = biological target: T1, 5-hydroxytryptamine receptor 3A (Cavia porcellus); assay: Agonist activity at 5HT3 receptor in spontaneously beating guinea pig right atrium assessed as positive chronotropic potency at 100 uM; format: functional, tissue-based; settings: Cardiac atrium; procedure, shortened: as §1
[5] = tested on: Rattus norvegicus; assay: Antagonist activity at 5HT3 receptor in urethane-anesthetized Sprague-Dawley rat assessed as effect on 1-phenylbiguanide-induced bradycardia at 36 ug/kg, iv administered 5 mins before 1-phenylbiguanide challenge measured after 5 to 30 mins post-treatment by von Bezold-Jarisch reflex test; format: functional, organism-based
[6] = biological target: T2, 5-hydroxytryptamine receptor 3A; assay: Antagonist activity at 5HT3 receptor in spontaneously beating guinea pig right atrium assessed as inhibition of serotonin-induced maximum response by noncompetitive binding assay; format: tissue-based, Cardiac atrium
Procedure, shortened: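 Spontaneously beating guinea pig right atrium; 5-HT concentration-response curves (0.001-1.0 µM) before and after 30 min antagonist exposure at three concentrations. IC50 is inhibition of 50% of maximal 5-HT response, Probit analysis, n = 4-6.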

[7] = biological target: T3, 5-hydroxytryptamine receptor 3A (Rattus norvegicus, UniProt P35563); assay: Displacement of [3H]LY278584 from 5HT3 receptor in rat cortical homogenate
T3 sequence (P35563 whole entry): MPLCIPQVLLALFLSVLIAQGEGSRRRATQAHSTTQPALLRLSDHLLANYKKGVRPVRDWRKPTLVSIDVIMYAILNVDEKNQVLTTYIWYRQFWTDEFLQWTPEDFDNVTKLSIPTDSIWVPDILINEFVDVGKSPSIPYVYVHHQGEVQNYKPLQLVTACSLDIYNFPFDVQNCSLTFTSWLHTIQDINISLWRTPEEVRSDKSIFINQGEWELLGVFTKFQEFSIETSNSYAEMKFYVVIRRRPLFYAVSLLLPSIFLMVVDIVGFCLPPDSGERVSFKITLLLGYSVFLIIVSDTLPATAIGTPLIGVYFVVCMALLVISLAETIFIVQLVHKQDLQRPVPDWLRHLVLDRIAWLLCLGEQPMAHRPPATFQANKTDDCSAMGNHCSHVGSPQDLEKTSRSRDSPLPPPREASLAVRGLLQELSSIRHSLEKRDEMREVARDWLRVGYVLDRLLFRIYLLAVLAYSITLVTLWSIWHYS

[8] = tested on: Rattus norvegicus; assay: Agonist activity at 5HT3 receptor in iv dosed urethane-anesthetized Sprague-Dawley rat assessed as induction of bradycardia measured after 5 to 30 mins post-treatment by von Bezold-Jarisch reflex test; format: functional
[9] = biological target: T1, 5-hydroxytryptamine receptor 3A (Cavia porcellus); settings: Thoracic aorta
[10] = biological target: T1, 5-hydroxytryptamine receptor 3A (Cavia porcellus); assay: Agonist activity at 5HT3 receptor in voltage-stimulated guinea pig left atrium assessed as positive inotropic potency; format: functional, tissue-based; settings: Cardiac atrium
Procedure, shortened: (§2)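 Isolated guinea pig atria in PSS (Tyrode) with ketanserin 1 µM, 95% O2-5% CO2, pH 7.4, 35 °C. Right atrium beating spontaneously (rate); left atrium paced 1 Hz, 0.6-0.8 ms pulses near 50% threshold (force). Isometric recording after 45-60 min stabilization.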

[11] = biological target: T1, 5-hydroxytryptamine receptor 3A (Cavia porcellus); assay: Agonist activity at 5HT3 receptor in spontaneously beating guinea pig right atrium assessed as positive chronotropic potency; format: functional, tissue-based; settings: Cardiac atrium; procedure, shortened: as §2
[12] = biological target: T1, 5-hydroxytryptamine receptor 3A (Cavia porcellus); assay: Intrinsic activity at 5HT3 receptor in voltage-stimulated guinea pig left atrium assessed as positive inotropic potency relative to serotonin; format: tissue-based; settings: Cardiac atrium
Procedure, shortened: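 Electrically paced guinea pig left atrium (1 Hz) in PSS containing ketanserin 1 µM, pH 7.4, 35 °C. Contractile force recorded isometrically while cumulative concentrations of 0.1-100 µM were added (DMSO ≤0.3%). Intrinsic activity is expressed as the maximal response relative to that of 5-HT.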

[13] = tested on: Rattus norvegicus; assay: Agonist activity at 5HT3 receptor in urethane-anesthetized Sprague-Dawley rat assessed as decrease in heart rate at 40 ug/kg, iv up to 30 seconds post-treatment by von Bezold-Jarisch reflex test; format: functional; parameters: scale not given: the % may be the effect or the level left
[14] = Ratio of drug level in brain to plasma in rat at 5 mg/kg; format: ADME, organism-based; parameters: dose 5 mg/kg
[15] = tested on: Rattus norvegicus; assay: Antagonist activity at 5HT3 receptor in urethane-anesthetized Sprague-Dawley rat assessed as prevention of 1-phenylbiguanide-induced bradycardia at 1 ug/kg, iv administered 5 mins before 1-phenylbiguanide challenge measured after 5 mins post-treatment by von Bezold-Jarisch reflex test; format: functional; parameters: scale not given: the % may be the effect or the level left
[16] = tested on: Rattus norvegicus; assay: Antagonist activity at 5HT3 receptor in urethane-anesthetized Sprague-Dawley rat assessed as attenuation of 1-phenylbiguanide-induced bradycardia at 50 ug/kg, iv administered 5 mins before 1-phenylbiguanide challenge measured after 30 mins post-treatment by von Bezold-Jarisch reflex test; format: functional; parameters: scale not given: the % may be the effect or the level left
[17] = tested on: Rattus norvegicus; assay: Antagonist activity at 5HT3 receptor in iv dosed urethane-anesthetized Sprague-Dawley rat assessed as inhibition of 1-phenylbiguanide-induced bradycardia administered 5 mins before 1-phenylbiguanide challenge measured after 5 to 30 mins post-treatment by von Bezold-Jarisch reflex test; format: functional

In the case of `CN1[C@@H]2CC[C@H]1C[C@@H](OC(=O)c1c[nH]c3ccccc13)C2` [TROPISETRON], the pD2 [1] is reported as “inactive”, the pD2 [2] is reported as “inactive” and the Kb [3] is reported as 0.0302 µM. For the same compound, the pD2 [4] was “inactive”.
For `O=C(O)CN1CCN(c2nc3cc(F)ccc3n3cccc23)CC1`, the pD2 [1] was “inactive”, the Activity [5] was “inactive” and the pD2 [2] was “inactive”. It also gave an IC50 [6] of 1.91 µM, a Ki [7] of 0.0117 µM and an ED50 [8] of 0.036 mg/kg. The pD2 [4] was “inactive”.
With `NCCc1c[nH]c2ccc(O)cc12` the pD2 [9] was 4.19, the pD2 [10] was 6.85 and the pD2 [11] was 5.78.
Compound `N=C(N)NC(=N)Nc1ccccc1` [PHENYL BIGUANIDE] has a pD2 [10] of 4.31, an Intrinsic activity [12] of 1 and an Activity [13] of 64%.
Work on `O=C(O)CN1CCN(c2nc3cccc(F)c3n3cccc23)CC1` yielded a Kp [14] of 0.1.
Compound `COc1cc(N)c(Cl)cc1C(=O)NC1CN2CCC1CC2` (configuration not stated) [ZACOPRIDE] has an Activity [15] of 100%.
In the case of `NC(=O)CN1CCN(c2nc3cc(F)ccc3n3cccc23)CC1`, the pD2 [1] is reported as “inactive”, the pD2 [2] is reported as “inactive” and the Activity [16] is reported as 35%. The IC50 [6] was 11.2 µM, the Ki [7] was 0.0073 µM and the ID50 [17] was “Dose-dependent effect”. The ED50 ([17]; read-out: ID50 (the source's name)) was 0.075 mg/kg and the pD2 [4] was “inactive”.

Reference: ChEMBL document CHEMBL1136924 (J Med Chem, 2009)
